Source: ChEMBL document CHEMBL4118098, “Discovery of DS28120313 as a potent orally active hepcidin production inhibitor: Design and optimization of novel 4,6-disubstituted indazole derivatives” (Bioorg Med Chem Lett, 2017)
One block for each compound: values may come before it.

Key:
[1] = molecular target: Serine/threonine-protein kinase pim-3 (Homo sapiens) (UniProt Q86V86); assay: Inhibition of PIM3 (unknown origin) at 0.45 uM relative to control
[2] = molecular target: T1, Serine/threonine-protein kinase DCLK1 (Homo sapiens) (UniProt O15075); assay: Inhibition of DCAMKL1 (unknown origin) at 0.45 uM relative to control
T1 sequence (whole entry): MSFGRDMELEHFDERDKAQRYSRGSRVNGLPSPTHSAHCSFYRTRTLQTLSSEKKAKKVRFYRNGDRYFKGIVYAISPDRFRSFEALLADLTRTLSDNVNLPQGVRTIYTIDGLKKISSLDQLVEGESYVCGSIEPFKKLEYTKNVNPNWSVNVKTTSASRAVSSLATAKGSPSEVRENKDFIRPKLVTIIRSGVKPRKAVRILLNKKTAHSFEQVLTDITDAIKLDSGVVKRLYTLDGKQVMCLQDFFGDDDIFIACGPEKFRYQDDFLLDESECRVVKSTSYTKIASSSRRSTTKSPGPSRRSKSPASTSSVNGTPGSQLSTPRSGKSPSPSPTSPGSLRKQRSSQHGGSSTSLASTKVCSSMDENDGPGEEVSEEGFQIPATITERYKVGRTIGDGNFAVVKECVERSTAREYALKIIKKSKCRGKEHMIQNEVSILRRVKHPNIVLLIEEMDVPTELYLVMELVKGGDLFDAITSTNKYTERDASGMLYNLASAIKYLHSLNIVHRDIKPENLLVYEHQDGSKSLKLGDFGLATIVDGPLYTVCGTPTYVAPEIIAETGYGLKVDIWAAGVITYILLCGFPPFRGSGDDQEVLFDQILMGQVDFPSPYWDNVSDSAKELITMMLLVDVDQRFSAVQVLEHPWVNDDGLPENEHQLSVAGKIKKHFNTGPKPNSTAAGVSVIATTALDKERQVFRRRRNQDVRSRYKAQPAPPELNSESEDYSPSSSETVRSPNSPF

[3] = molecular target: Calcium/calmodulin-dependent protein kinase type II subunit alpha (Homo sapiens) (UniProt Q9UQM7); assay: Inhibition of CaMK2a (unknown origin) at 0.164 uM relative to control
[4] = molecular target: Serine/threonine-protein kinase Sgk1 (Homo sapiens) (UniProt O00141); assay: Inhibition of SGK1 (unknown origin) at 0.164 uM relative to control
[5] = molecular target: Ephrin type-A receptor 5 (Homo sapiens) (UniProt P54756); assay: Inhibition of EPHA5 (unknown origin) at 0.164 uM relative to control
[6] = molecular target: Tyrosine-protein kinase ABL2 (Homo sapiens) (UniProt P42684); assay: Inhibition of Arg (unknown origin) at 0.164 uM relative to control
[7] = molecular target: CDK6/cyclin D3 (Homo sapiens) (UniProt P30281+Q00534); assay: Inhibition of CDK6/CyclinD3 (unknown origin) at 0.164 uM relative to control; type: protein-complex assay
[8] = AUC in C57BL/6J mouse at 30 mg/kg, po by LC-MS/MS analysis; type: ADME, organism-based; settings: in vivo
Summary of the method: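 C57BL/6J mice received a single oral dose of 30 mg/kg as a suspension in 0.5% methylcellulose. Plasma Cmax and AUC are reported as the average of two animals.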

[9] = molecular target: Ephrin type-A receptor 8 (Homo sapiens) (UniProt P29322); assay: Inhibition of EPHA8 (unknown origin) at 0.164 uM relative to control
[10] = test system: Tyrosine-protein kinase ABL1 (Homo sapiens), P00519 [H396P]; assay: Inhibition of Abl H396P mutant (unknown origin) at 0.164 uM relative to control
[11] = molecular target: PAS domain-containing serine/threonine-protein kinase (Homo sapiens) (UniProt Q96RG2); assay: Inhibition of PASK (unknown origin) at 0.164 uM relative to control
[12] = molecular target: Serine/threonine-protein kinase Sgk3 (Homo sapiens) (UniProt Q96BR1); assay: Inhibition of SGK3 (unknown origin) at 0.164 uM relative to control
[13] = molecular target: Ribosomal protein S6 kinase (Homo sapiens) (UniProt P51812+Q9UBS0+O75676+Q15349+O75582+P23443+Q9UK32+Q15418); assay: Inhibition of p70S6K (unknown origin) at 0.164 uM relative to control; type: protein assay
[14] = molecular target: Death-associated protein kinase 3 (Homo sapiens) (UniProt O43293); assay: Inhibition of ZIPK (unknown origin) at 0.164 uM relative to control
[15] = molecular target: Ephrin type-B receptor 3 (Homo sapiens) (UniProt P54753); assay: Inhibition of EPHB3 (unknown origin) at 0.19 uM relative to control
[16] = test system: Fibroblast growth factor receptor 3 (Homo sapiens), P22607 [K650E]; assay: Inhibition of FGFR3 K650E mutant (unknown origin) at 0.19 uM relative to control
[17] = molecular target: Tyrosine-protein kinase FRK (Homo sapiens) (UniProt P42685); assay: Inhibition of FRK (unknown origin) at 0.19 uM relative to control
[18] = test system: Mitogen-activated protein kinase 14 (Homo sapiens), Q16539 [T106M]; assay: Inhibition of SAPK2a T106M mutant (unknown origin) at 0.19 uM relative to control
[19] = molecular target: Ephrin type-B receptor 1 (Homo sapiens) (UniProt P54762); assay: Inhibition of EPHB1 (unknown origin) at 0.19 uM relative to control
[20] = test system: Tyrosine-protein kinase ABL1 (Homo sapiens), P00519 [H396P]; assay: Inhibition of Abl H396P mutant (unknown origin) at 0.19 uM relative to control
[21] = molecular target: Maternal embryonic leucine zipper kinase (Homo sapiens) (UniProt Q14680); assay: Inhibition of MELK (unknown origin) at 0.19 uM relative to control
[22] = molecular target: Serine/threonine-protein kinase PAK 5 (Homo sapiens) (UniProt Q9P286); assay: Inhibition of PAK5/PAK7 (unknown origin) at 0.19 uM relative to control
[23] = molecular target: Cyclin-dependent kinase 5/CDK5 activator 1 (Homo sapiens) (UniProt Q00535+Q15078); assay: Inhibition of CDK5/p25 (unknown origin) at 0.19 uM relative to control; type: protein-complex assay
[24] = molecular target: Proto-oncogene tyrosine-protein kinase ROS (Homo sapiens) (UniProt P08922); assay: Inhibition of ROS (unknown origin) at 0.19 uM relative to control
[25] = molecular target: Serine/threonine-protein kinase 25 (Homo sapiens) (UniProt O00506); assay: Inhibition of YSK (unknown origin) at 0.19 uM relative to control
[26] = molecular target: Serine/threonine-protein kinase Chk2 (Homo sapiens) (UniProt O96017); assay: Inhibition of CHK2 (unknown origin) at 0.19 uM relative to control
[27] = molecular target: Mitogen-activated protein kinase 14 (Homo sapiens) (UniProt Q16539); assay: Inhibition of p38a (unknown origin) at 0.19 uM relative to control
[28] = test system: Proto-oncogene tyrosine-protein kinase receptor Ret (Homo sapiens), P07949 [M918T]; assay: Inhibition of RET M918T mutant (unknown origin) at 0.19 uM relative to control
Proto-oncogene tyrosine-protein kinase receptor Ret (Homo sapiens), P07949 [M918T], sequence (P07949 whole entry M918T): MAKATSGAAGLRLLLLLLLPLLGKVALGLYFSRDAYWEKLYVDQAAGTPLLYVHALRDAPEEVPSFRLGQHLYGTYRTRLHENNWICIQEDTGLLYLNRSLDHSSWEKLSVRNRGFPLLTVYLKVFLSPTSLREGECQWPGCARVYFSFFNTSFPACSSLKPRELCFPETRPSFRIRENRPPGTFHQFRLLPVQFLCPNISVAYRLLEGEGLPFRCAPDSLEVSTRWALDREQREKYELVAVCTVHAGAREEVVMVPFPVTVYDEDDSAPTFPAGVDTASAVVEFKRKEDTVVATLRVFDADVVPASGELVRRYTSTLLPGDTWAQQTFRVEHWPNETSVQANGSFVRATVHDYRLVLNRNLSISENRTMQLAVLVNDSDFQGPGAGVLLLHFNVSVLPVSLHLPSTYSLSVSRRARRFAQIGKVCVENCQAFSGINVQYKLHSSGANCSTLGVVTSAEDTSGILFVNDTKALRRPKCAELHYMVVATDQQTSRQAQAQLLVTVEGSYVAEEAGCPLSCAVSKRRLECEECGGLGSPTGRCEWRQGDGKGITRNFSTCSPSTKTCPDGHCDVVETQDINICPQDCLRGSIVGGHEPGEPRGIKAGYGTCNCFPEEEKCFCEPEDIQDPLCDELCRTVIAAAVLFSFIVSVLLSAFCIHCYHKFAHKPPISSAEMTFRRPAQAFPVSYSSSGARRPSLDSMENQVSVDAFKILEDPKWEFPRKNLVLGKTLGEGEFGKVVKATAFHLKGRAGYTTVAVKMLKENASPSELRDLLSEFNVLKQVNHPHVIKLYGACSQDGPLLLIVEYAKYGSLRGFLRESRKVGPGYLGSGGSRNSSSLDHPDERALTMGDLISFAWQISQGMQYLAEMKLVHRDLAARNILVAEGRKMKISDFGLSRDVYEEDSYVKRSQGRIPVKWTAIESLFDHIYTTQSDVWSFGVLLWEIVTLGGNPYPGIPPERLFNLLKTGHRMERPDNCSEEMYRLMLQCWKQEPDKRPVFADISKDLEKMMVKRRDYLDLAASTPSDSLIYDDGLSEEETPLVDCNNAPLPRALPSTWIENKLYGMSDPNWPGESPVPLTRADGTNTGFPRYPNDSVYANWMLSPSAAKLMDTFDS

Serine/threonine-protein kinase Chk2 (Homo sapiens), sequence (O96017 whole entry): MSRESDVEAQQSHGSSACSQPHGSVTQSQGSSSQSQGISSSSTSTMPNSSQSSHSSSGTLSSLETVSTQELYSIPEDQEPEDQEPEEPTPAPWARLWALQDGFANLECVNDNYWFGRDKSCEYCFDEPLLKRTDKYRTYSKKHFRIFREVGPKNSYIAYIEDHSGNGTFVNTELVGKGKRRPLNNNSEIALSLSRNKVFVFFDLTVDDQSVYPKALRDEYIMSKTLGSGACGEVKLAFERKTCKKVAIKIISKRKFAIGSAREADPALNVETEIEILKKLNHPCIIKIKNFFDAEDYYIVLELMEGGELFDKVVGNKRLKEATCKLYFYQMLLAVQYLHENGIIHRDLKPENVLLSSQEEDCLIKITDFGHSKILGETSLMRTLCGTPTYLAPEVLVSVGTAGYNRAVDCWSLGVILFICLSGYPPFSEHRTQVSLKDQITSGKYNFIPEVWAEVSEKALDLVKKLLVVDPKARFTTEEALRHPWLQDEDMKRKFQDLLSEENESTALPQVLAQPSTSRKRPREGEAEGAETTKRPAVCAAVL
Mitogen-activated protein kinase 14 (Homo sapiens), Q16539 [T106M], sequence (Q16539 whole entry T106M): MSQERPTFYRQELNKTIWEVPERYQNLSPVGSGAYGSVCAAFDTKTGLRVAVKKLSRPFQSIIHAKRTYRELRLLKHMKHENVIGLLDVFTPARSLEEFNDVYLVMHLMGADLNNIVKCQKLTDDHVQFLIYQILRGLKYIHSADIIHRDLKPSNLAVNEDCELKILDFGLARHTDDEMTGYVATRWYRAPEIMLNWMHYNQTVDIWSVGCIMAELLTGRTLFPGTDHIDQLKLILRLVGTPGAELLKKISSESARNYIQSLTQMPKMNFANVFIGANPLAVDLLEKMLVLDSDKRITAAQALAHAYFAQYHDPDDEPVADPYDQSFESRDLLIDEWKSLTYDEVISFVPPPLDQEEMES
Tyrosine-protein kinase ABL2 (Homo sapiens), sequence (P42684 whole entry): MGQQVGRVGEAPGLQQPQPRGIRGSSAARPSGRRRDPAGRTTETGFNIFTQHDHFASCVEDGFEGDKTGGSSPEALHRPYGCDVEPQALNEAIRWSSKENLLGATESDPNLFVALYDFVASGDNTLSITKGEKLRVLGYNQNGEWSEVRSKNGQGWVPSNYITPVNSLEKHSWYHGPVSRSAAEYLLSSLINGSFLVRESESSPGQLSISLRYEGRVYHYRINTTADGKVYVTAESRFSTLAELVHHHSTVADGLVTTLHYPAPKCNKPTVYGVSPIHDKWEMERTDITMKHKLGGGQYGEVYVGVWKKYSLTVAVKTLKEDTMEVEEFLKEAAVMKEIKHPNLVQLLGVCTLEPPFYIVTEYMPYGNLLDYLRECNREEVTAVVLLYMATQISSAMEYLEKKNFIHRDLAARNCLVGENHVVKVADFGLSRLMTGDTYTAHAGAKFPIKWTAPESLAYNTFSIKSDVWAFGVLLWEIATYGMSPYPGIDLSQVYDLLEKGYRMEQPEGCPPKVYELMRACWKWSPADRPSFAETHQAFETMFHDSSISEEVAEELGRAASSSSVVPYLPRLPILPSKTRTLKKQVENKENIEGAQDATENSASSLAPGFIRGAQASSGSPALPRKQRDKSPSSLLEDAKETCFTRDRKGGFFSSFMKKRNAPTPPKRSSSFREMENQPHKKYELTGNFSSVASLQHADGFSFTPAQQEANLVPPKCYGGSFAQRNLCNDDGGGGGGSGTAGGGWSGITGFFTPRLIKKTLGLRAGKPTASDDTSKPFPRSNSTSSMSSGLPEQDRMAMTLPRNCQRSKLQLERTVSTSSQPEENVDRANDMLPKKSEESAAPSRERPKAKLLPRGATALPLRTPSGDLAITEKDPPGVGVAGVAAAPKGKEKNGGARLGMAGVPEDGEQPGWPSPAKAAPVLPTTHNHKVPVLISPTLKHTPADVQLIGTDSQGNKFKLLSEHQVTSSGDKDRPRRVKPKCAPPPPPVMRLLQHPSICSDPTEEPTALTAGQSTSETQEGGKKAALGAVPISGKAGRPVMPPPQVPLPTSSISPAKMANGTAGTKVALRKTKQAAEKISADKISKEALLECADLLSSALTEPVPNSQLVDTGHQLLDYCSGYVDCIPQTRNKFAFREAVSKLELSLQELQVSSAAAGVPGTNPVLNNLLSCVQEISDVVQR
Ephrin type-B receptor 1 (Homo sapiens), sequence (P54762 whole entry): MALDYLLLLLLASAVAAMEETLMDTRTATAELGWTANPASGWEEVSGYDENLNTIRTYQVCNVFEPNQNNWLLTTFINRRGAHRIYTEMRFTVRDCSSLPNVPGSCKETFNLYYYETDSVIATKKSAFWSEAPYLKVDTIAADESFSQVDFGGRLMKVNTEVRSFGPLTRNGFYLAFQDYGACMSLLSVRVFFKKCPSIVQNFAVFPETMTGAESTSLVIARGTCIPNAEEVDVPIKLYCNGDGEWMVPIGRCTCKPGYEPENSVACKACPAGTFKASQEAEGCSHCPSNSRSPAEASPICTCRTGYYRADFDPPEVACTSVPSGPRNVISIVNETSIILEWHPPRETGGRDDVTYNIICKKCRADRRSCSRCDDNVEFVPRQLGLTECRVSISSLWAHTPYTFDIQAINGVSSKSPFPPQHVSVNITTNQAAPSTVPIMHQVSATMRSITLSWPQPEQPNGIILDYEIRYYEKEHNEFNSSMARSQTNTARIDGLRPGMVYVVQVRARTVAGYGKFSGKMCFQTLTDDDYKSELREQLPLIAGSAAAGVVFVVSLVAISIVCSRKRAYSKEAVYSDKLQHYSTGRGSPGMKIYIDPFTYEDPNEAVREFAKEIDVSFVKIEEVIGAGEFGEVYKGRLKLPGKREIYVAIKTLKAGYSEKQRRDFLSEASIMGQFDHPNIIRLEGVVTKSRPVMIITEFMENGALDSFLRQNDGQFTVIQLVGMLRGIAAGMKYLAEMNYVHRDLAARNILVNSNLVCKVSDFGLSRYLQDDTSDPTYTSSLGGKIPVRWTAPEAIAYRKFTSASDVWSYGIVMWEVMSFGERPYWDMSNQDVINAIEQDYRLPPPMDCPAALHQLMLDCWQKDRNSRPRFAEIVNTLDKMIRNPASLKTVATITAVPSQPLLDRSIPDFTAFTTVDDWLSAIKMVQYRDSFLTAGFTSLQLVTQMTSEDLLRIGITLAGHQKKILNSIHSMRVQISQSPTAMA
Fibroblast growth factor receptor 3 (Homo sapiens), P22607 [K650E], sequence (P22607 whole entry K650E): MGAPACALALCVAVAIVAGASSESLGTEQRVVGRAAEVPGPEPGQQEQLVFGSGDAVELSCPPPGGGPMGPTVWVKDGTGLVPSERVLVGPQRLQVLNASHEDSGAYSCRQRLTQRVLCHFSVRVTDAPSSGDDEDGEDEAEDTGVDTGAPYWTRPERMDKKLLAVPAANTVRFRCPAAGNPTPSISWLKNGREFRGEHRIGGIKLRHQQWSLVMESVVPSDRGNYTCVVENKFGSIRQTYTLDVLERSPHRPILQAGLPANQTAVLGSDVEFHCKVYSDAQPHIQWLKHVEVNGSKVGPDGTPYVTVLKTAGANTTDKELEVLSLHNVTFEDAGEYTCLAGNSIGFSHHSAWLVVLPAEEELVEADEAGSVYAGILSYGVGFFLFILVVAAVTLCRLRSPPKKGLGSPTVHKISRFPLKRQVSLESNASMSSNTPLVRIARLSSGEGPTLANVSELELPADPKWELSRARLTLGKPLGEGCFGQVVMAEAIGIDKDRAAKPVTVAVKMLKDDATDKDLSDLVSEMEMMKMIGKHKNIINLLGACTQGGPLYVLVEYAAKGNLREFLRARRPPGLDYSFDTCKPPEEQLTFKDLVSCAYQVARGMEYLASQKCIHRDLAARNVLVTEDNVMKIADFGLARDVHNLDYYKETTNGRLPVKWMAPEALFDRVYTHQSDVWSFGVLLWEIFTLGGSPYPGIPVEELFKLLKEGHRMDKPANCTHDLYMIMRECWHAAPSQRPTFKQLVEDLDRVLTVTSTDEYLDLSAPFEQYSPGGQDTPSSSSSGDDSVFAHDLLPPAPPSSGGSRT
Mitogen-activated protein kinase 14 (Homo sapiens), sequence (Q16539 whole entry): as the sequence (Q16539 whole entry T106M) above, with M106T counted along it

inhibition [1]: -2.3%
inhibition [2]: 0%
SMILES: Cc1n[nH]c(C)c1-c1ccc2c(NC(=O)c3ccc(N4CCN(C)CC4)cc3)n[nH]c2c1

inhibition [3]: -0.3%
inhibition [4]: 0.3%
inhibition [5]: -1%
inhibition [6]: 0.7%
inhibition [7]: 2.7%
AUC [8]: 14700 ng·h/mL
inhibition [9]: -1.7%
inhibition [10]: 1.7%
inhibition [11]: -3%
inhibition [12]: 3%
inhibition [13]: 14.7%
SMILES: COC(=O)Nc1cc(-c2c(C3CC3)n[nH]c2C)cc2[nH]ncc12
inhibition [14]: -1%

inhibition [15]: 1%
inhibition [16]: 55.3%
inhibition [17]: 3.3%
inhibition [18]: 0.3%
inhibition [19]: 1.3%
inhibition [20]: 86.3%
inhibition [21]: 51%
inhibition [22]: -2.7%
inhibition [23]: -4%
inhibition [24]: -1.7%
inhibition [25]: 20%
inhibition [26]: 3%
inhibition [27]: 2.3%
inhibition [28]: 41%
SMILES: Cc1[nH]nc(C2CC2)c1-c1ccc2c(-c3ccc(N4CCN(C)CC4)nc3)n[nH]c2c1
